Holding throughout (type): functional, organism-based
The species named for assay [1] is Homo sapiens. The assay can be described thus: Inhibition of U-46,619 induced human platelet aggregation. In outline: (§1)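 Human platelet-rich plasma from drug-free volunteers (no medication ≥10 days). Compounds prepared fresh in N2-deoxygenated 10 mM sodium phosphate/0.9% NaCl pH 7.4 (one in DMSO, final 0.14%), added 1 min before inducer: ADP 1–5 μM, AA 0.2–1 mM or U46619 0.3–0.5 μM. Turbidometric aggregometry; IC50 from light-transmittance amplitude at 6 min (ADP, secondary wave) or 4 min (AA, U46619); mean ± SEM over donors.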

Assay [2] is filed under the species Homo sapiens. As to the kind of experiment: Inhibition of U-46,619 induced serotonin secretion. In outline: (§2)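 Platelets in human platelet-rich plasma prelabeled with [14C]serotonin; dense-granule secretion read as released radioactivity. Compounds in deoxygenated 10 mM sodium phosphate/0.9% NaCl pH 7.4, given 1 min before ADP (1–5 μM), AA (0.2–1 mM) or U46619 (0.3–0.5 μM). Top drug levels 4000–5000 μM; mean ± SEM across donors.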

For assay [3], the species on record is Homo sapiens. The assay can be described thus: Inhibition of adenosine diphosphate (ADP) induced human platelet aggregation. In short, it runs like this: as §1
The species entered for assay [4] is Homo sapiens. The assay can be described thus: Inhibition of adenosine diphosphate (ADP) induced serotonin secretion. In outline:
as §2

The species entered for assay [5] is Homo sapiens. The assay can be described thus: Inhibition of arachidonic acid (AA) induced human platelet aggregation. In short, it runs like this: as §1
Assay [6] is filed under the species Homo sapiens. As to the kind of experiment: Inhibition of arachidonic acid (AA) induced serotonin secretion. In outline:
as §2

Assay [7] is filed under the species Homo sapiens. As to the kind of experiment: Inhibition of U-46,619 induced serotonin secretion; c=No response. In outline:
as §2

Turning to `O=c1c(O)c(O)oc2ccc(O)cc12`, the IC50 is more than 4 mM in the assay listed under Homo sapiens [1]; more than 4 mM in the assay filed under Homo sapiens [2]; 1420 µM in the assay listed under Homo sapiens [3]; 1520 µM in the assay filed under Homo sapiens [4]; 3.51 mM in the assay listed under Homo sapiens [5]; 3.41 mM in the assay filed under Homo sapiens [6].
For the molecule `O=C1C(O)=C(O)OC1c1ccc(Cl)cc1` (configuration not stated), the IC50 in the assay filed under Homo sapiens [1] was more than 4 mM; in the assay listed under Homo sapiens [2], more than 4 mM; in the assay listed under Homo sapiens [3], 1090 µM; in the assay listed under Homo sapiens [4], 1210 µM; in the assay listed under Homo sapiens [5], more than 4 mM; in the assay filed under Homo sapiens [6] it was more than 4 mM.
As to `O=C1C(O)=C(O)OC12CCCC2`, the IC50 in the assay filed under Homo sapiens [1] was more than 4 mM; in the assay listed under Homo sapiens [2], more than 4 mM; in the assay listed under Homo sapiens [3], more than 4000 µM; in the assay listed under Homo sapiens [4] it was more than 4000 µM; in the assay listed under Homo sapiens [5], more than 4 mM; in the assay filed under Homo sapiens [6] it was more than 4 mM.
As for `O=C1C(O)=C(O)OC12CCCCC2`, the 50% inhibitory concentration (IC50) is more than 4 mM in the assay listed under Homo sapiens [1]; more than 4 mM in the assay listed under Homo sapiens [2]; more than 3300 µM in the assay listed under Homo sapiens [3]; more than 3000 µM in the assay filed under Homo sapiens [4]; more than 4 mM in the assay filed under Homo sapiens [5]; more than 4 mM in the assay listed under Homo sapiens [6].
With `O=c1c(O)c(O)oc2cc3c(cc12)OCO3`, the IC50 in the assay listed under Homo sapiens [1] came out at 1.11 mM; in the assay filed under Homo sapiens [2] it was 0.744 mM; in the assay filed under Homo sapiens [3], 426 µM; in the assay listed under Homo sapiens [4] it was 389 µM; in the assay listed under Homo sapiens [5], 3.98 mM; in the assay listed under Homo sapiens [6] it was 1.55 mM.
In the case of `O=C1C(O)=C(O)OC2CCCCC12` (configuration not stated), the IC50 was more than 4 mM in the assay listed under Homo sapiens [1]; more than 4 mM in the assay listed under Homo sapiens [2]; 447 µM in the assay listed under Homo sapiens [3]; 406 µM in the assay filed under Homo sapiens [4]; more than 4 mM in the assay listed under Homo sapiens [5]; more than 4 mM in the assay listed under Homo sapiens [6].
With `O=c1c(O)c(O)oc2ccccc12`, the 50% inhibitory concentration (IC50) in the assay filed under Homo sapiens [1] turned out to be 3.41 mM; in the assay listed under Homo sapiens [2], 3.98 mM; in the assay listed under Homo sapiens [3], 531 µM; in the assay listed under Homo sapiens [4], 472 µM; in the assay listed under Homo sapiens [5], 0.561 mM; in the assay filed under Homo sapiens [6], 0.925 mM.
Consider `O=c1c(O)c(O)oc2ccc(-c3ccccc3)cc12`, for which the IC50 in the assay filed under Homo sapiens [1] turned out to be 0.422 mM; in the assay filed under Homo sapiens [2], 0.345 mM; in the assay filed under Homo sapiens [3], 522 µM; in the assay filed under Homo sapiens [4], 450 µM; in the assay filed under Homo sapiens [5], 0.253 mM; in the assay listed under Homo sapiens [6], 0.407 mM.
On to `CC(C)(C)c1cc2oc(O)c(O)c(=O)c2cc1O`, for which the IC50 in the assay listed under Homo sapiens [1] is more than 4 mM; in the assay listed under Homo sapiens [2] it was more than 4 mM; in the assay filed under Homo sapiens [3], 1640 µM; in the assay filed under Homo sapiens [4] it was 2180 µM; in the assay filed under Homo sapiens [5], more than 4 mM; in the assay listed under Homo sapiens [6] it was more than 4 mM.
`O=c1c(O)c(O)oc2ccc(Cl)cc12`: the IC50 in the assay listed under Homo sapiens [1] amounted to 1.4 mM; in the assay listed under Homo sapiens [3] it was 498 µM; in the assay listed under Homo sapiens [4], 513 µM; in the assay listed under Homo sapiens [5], 0.78 mM; in the assay listed under Homo sapiens [6], 1.13 mM.
Consider `O=C1C(O)=C(O)OC2CCCC[C@H]12` (some centres not stated), for which the IC50 was 3.09 mM in the assay listed under Homo sapiens [1]; “Not Active” in the assay filed under Homo sapiens [7]; 481 µM in the assay listed under Homo sapiens [3]; 492 µM in the assay listed under Homo sapiens [4]; more than 4 mM in the assay listed under Homo sapiens [5]; more than 4 mM in the assay filed under Homo sapiens [6].
Take `CC(=O)Oc1ccccc1C(=O)O` [ASPIRIN]: the IC50 was 59 µM in the assay listed under Homo sapiens [3], 50 µM in the assay listed under Homo sapiens [4], 0.089 mM in the assay filed under Homo sapiens [5] and 0.095 mM in the assay filed under Homo sapiens [6].
Take `CC(C)(Oc1ccc(Cl)cc1)C(=O)O` [CLOFIBRIC ACID]: the IC50 in the assay listed under Homo sapiens [1] was more than 4 mM; in the assay filed under Homo sapiens [2], 3.08 mM; in the assay listed under Homo sapiens [5], more than 3.2 mM; in the assay listed under Homo sapiens [6] it was more than 3.5 mM.
For `COc1ccc2c(c1)c(CC(=O)O)c(C)n2C(=O)c1ccc(Cl)cc1` [INDOMETHACIN], the IC50 stood at 0.8 µM in the assay listed under Homo sapiens [3], 0.7 µM in the assay filed under Homo sapiens [4], 0.001 mM in the assay listed under Homo sapiens [5] and 0.001 mM in the assay listed under Homo sapiens [6].

As usually defined, the IC50 is the point on the concentration scale where inhibition reaches its midpoint. Read a low IC50 as greater potency.
